Measured values: ChEMBL document CHEMBL4732018, “Design, synthesis, and biological evaluation of pyrazole-linked aloe emodin derivatives as potential anticancer agents” (RSC Med Chem, 2021)
Blank lines part the entries; values can stand above or below the molecule they belong to. Calls of active or inactive are those of the source. The rule behind the calls is not given here.

How the values were obtained:
[1] = test system: HepG2; assay: Anticancer activity against human HepG2 cells assessed as cell growth inhibition measured after 48 hrs by MTT assay; assay type: functional, cell-based; conditions: HepG2, 48 h
Procedure, shortened: (§1)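 MTT test on ATCC lines grown in RPMI with 10% FBS and antibiotic/antimycotic at 37 °C in 5% CO₂. Cells were seeded at 4 x 10^3/well and treated for 48 h at 2.5, 5, 10 and 20 µM, from DMSO stocks diluted in medium. MTT (10 mg/mL stock) was then added for 3 h and absorbance read at 540 nm. IC50 derived; three independent experiments.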

[2] = test system: MDA-MB-231; assay: Anticancer activity against human MDA-MB-231 cells assessed as cell growth inhibition measured after 48 hrs by MTT assay; assay type: functional, cell-based; conditions: MDA-MB-231, 48 h; procedure, shortened: as §1
[3] = test system: HEK293; assay: Cytotoxicity against human HEK293 cells assessed as cell growth inhibition measured after 48 hrs by MTT assay; assay type: cell-based; conditions: HEK293, 48 h; procedure, shortened: as §1
[4] = test system: B16-F10; assay: Anticancer activity against mouse B16-F10 cells assessed as cell growth inhibition measured after 48 hrs by MTT assay; assay type: functional, cell-based; conditions: B16-F10, 48 h; procedure, shortened: as §1
[5] = test system: MCF7; assay: Anticancer activity against human MCF-7 cells assessed as cell growth inhibition measured after 48 hrs by MTT assay; assay type: functional, cell-based; conditions: MCF7, 48 h; procedure, shortened: as §1
[6] = test system: MDA-MB-231; assay: Induction of cell cycle arrest in human MDA-MB-231 cells assessed as accumulation at G2/M phase at 20 uM measured after 24 hrs by PI staining based flow cytometry (reference value: 4.31 %); assay type: functional
[7] = test system: MDA-MB-231; assay: Induction of cell cycle arrest in human MDA-MB-231 cells assessed as accumulation at G1/S phase at 20 uM measured after 24 hrs by PI staining based flow cytometry (reference value: 19.33 %); assay type: functional
[8] = test system: MDA-MB-231; assay: Induction of apoptosis in human MDA-MB-231 cells assessed as early apoptotic cells at 10 uM measured after 24 hrs by Annexin V-FITC/PI staining based flow cytometric analysis (reference value: 6.73 %); assay type: functional
[9] = test system: MDA-MB-231; assay: Induction of apoptosis in human MDA-MB-231 cells assessed as increase in caspase 9 activity at 5 to 20 uM pretreated for 48 hrs followed by LEHD-pNA substrate addition for 2 hrs by colorimetric analysis; assay type: functional, cell-based; conditions: dose 5-20 µM, time 50.0 hrs
[10] = test system: MDA-MB-231; assay: Induction of apoptosis in human MDA-MB-231 cells assessed as increase in caspase 6 activity at 5 to 20 uM pretreated for 48 hrs followed by VEID-pNA substrate addition for 2 hrs by colorimetric analysis; assay type: functional, cell-based; conditions: dose 5-20 µM, time 50.0 hrs
Procedure, shortened: (§2)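 Colorimetric caspase kit. MDA-MB-231 cells were cultured 24 h, then treated at 0, 5, 10 and 20 µM for 48 h. Lysates were mixed with reaction buffer containing 10 mM DTT. pNA substrate was added at 4 mM final (VDVAD for caspase-2, DEVD for caspase-3, VEID for caspase-6) and incubated 2 h at 37 °C. Absorbance read at 405 nm; triplicate, mean ± SD.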

[11] = test system: MDA-MB-231; assay: Induction of cell cycle arrest in human MDA-MB-231 cells assessed as accumulation at G2/M phase at 5 uM measured after 24 hrs by PI staining based flow cytometry (reference value: 4.31 %); assay type: functional
[12] = test system: MDA-MB-231; assay: Induction of apoptosis in human MDA-MB-231 cells assessed as late apoptotic cells at 20 uM measured after 24 hrs by Annexin V-FITC/PI staining based flow cytometric analysis; assay type: functional
[13] = test system: MDA-MB-231; assay: Induction of cell cycle arrest in human MDA-MB-231 cells assessed as accumulation at G0/G1 phase at 20 uM measured after 24 hrs by PI staining based flow cytometry (reference value: 76.36 %); assay type: functional
[14] = test system: MDA-MB-231; assay: Induction of membrane disintegrity in human MDA-MB-231 cells assessed as increase in LDH release at 2.5 to 20 uM incubated for 48 hrs by LDH leakage assay; assay type: functional, cell-based; conditions: dose 2.5-20 µM
Procedure, shortened: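 Extracellular LDH kit assay. Cells were seeded at 4 x 10^3/well and treated 48 h at various concentrations. 20 µL of culture supernatant was assayed with absorbance at 450 nm. Results are expressed as % LDH leakage relative to untreated control cells; triplicate, mean ± SD.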

[15] = test system: MDA-MB-231; assay: Induction of apoptosis in human MDA-MB-231 cells assessed as increase in caspase 3 activity at 5 to 20 uM pretreated for 48 hrs followed by DEVD-pNA substrate addition for 2 hrs by colorimetric analysis; assay type: functional, cell-based; conditions: dose 5-20 µM, time 50.0 hrs; procedure, shortened: as §2
[16] = test system: MDA-MB-231; assay: Induction of apoptosis in human MDA-MB-231 cells assessed as increase in caspase 8 activity at 5 to 20 uM pretreated for 48 hrs followed by IETD-pNA substrate addition for 2 hrs by colorimetric analysis; assay type: functional, cell-based; conditions: dose 5-20 µM, time 50.0 hrs
[17] = test system: MDA-MB-231; assay: Induction of cell cycle arrest in human MDA-MB-231 cells assessed as accumulation at G1/S phase at 5 uM measured after 24 hrs by PI staining based flow cytometry (reference value: 19.33 %); assay type: functional
[18] = test system: MDA-MB-231; assay: Induction of apoptosis in human MDA-MB-231 cells assessed as late apoptotic cells at 5 uM measured after 24 hrs by Annexin V-FITC/PI staining based flow cytometric analysis; assay type: functional
[19] = test system: MDA-MB-231; assay: Induction of apoptosis in human MDA-MB-231 cells assessed as early apoptotic cells at 20 uM measured after 24 hrs by Annexin V-FITC/PI staining based flow cytometric analysis (reference value: 6.73 %); assay type: functional
[20] = test system: MDA-MB-231; assay: Induction of apoptosis in human MDA-MB-231 cells assessed as late apoptotic cells at 10 uM measured after 24 hrs by Annexin V-FITC/PI staining based flow cytometric analysis; assay type: functional
[21] = test system: MDA-MB-231; assay: Induction of apoptosis in human MDA-MB-231 cells assessed as increase in caspase 2 activity at 5 to 20 uM pretreated for 48 hrs followed by VDVAD-pNA substrate addition for 2 hrs by colorimetric analysis; assay type: functional, cell-based; conditions: dose 5-20 µM, time 50.0 hrs; procedure, shortened: as §2
[22] = test system: MDA-MB-231; assay: Induction of apoptosis in human MDA-MB-231 cells assessed as early apoptotic cells at 5 uM measured after 24 hrs by Annexin V-FITC/PI staining based flow cytometric analysis (reference value: 6.73 %); assay type: functional
[23] = test system: MDA-MB-231; assay: Induction of cell cycle arrest in human MDA-MB-231 cells assessed as accumulation at sub G0 phase at 20 uM measured after 24 hrs by PI staining based flow cytometry (reference value: 1.33 %); assay type: functional
[24] = test system: MDA-MB-231; assay: Induction of cell cycle arrest in human MDA-MB-231 cells assessed as accumulation at G2/M phase at 10 uM measured after 24 hrs by PI staining based flow cytometry (reference value: 4.31 %); assay type: functional
[25] = test system: MDA-MB-231; assay: Induction of cell cycle arrest in human MDA-MB-231 cells assessed as accumulation at G0/G1 phase at 10 uM measured after 24 hrs by PI staining based flow cytometry (reference value: 76.36 %); assay type: functional
[26] = test system: MDA-MB-231; assay: Induction of cell cycle arrest in human MDA-MB-231 cells assessed as accumulation at sub G0 phase at 10 uM measured after 24 hrs by PI staining based flow cytometry (reference value: 1.33 %); assay type: functional
[27] = test system: MDA-MB-231; assay: Induction of cell cycle arrest in human MDA-MB-231 cells assessed as accumulation at G0/G1 phase at 5 uM measured after 24 hrs by PI staining based flow cytometry (reference value: 76.36 %); assay type: functional
[28] = test system: MDA-MB-231; assay: Induction of cell cycle arrest in human MDA-MB-231 cells assessed as accumulation at G1/S phase at 10 uM measured after 24 hrs by PI staining based flow cytometry (reference value: 19.33 %); assay type: functional
[29] = test system: MDA-MB-231; assay: Induction of cell cycle arrest in human MDA-MB-231 cells assessed as accumulation at sub G0 phase at 5 uM measured after 24 hrs by PI staining based flow cytometry (reference value: 1.33 %); assay type: functional

SMILES: COc1cccc2c1C(=O)c1c(O)c3c(c(O)c1C2=O)C[C@@](O)(C(=O)CO)C[C@@H]3O[C@H]1C[C@H](N)[C@H](O)[C@H](C)O1 [DOXORUBICIN]
IC50 [1]: 2.35 µM
IC50 [2]: 2.56 µM
IC50 [3]: 1.65 µM
IC50 [4]: 3.28 µM

SMILES: CCOC(=O)c1c(-c2cc(O)c3c(c2)C(=O)c2cccc(O)c2C3=O)nn(-c2ccc(Cl)cc2)c1C(=O)OCC
IC50 [1]: 2.16 µM
IC50 [2]: 6.2 µM
IC50 [3]: 1.09 µM
IC50 [4]: 3.9 µM
IC50 [5]: 3.96 µM

SMILES: CCOC(=O)c1c(-c2cc(O)c3c(c2)C(=O)c2cccc(O)c2C3=O)nn(-c2ccc(Br)cc2)c1C(=O)OCC
IC50 [1]: 1.26 µM
IC50 [2]: 2.16 µM
IC50 [3]: 9.07 µM
IC50 [4]: 8.15 µM
IC50 [5]: 8.98 µM

SMILES: O=C1c2cccc(O)c2C(=O)c2c(O)cc(CO)cc21 [ALOE-EMODIN]
IC50 [1]: 6.13 µM
IC50 [2]: 12.2 µM
IC50 [3]: 1 µM
IC50 [4]: 3.12 µM
IC50 [5]: 4.14 µM

SMILES: COC(=O)c1c(-c2cc(O)c3c(c2)C(=O)c2cccc(O)c2C3=O)nn(-c2ccc(C(C)C)cc2)c1C(=O)OC
Activity [6]: 0%
Activity [7]: 25.8%
Activity [8]: 38.08%
IC50 [1]: 3.99 µM
IC50 [2]: 1.66 µM
Activity [9]: Active
Activity [10]: Active
Activity [11]: 0.62%
Activity [12]: 50.45%
Activity [13]: 74.2%
Activity [14]: Active
IC50 [3]: 21.2 µM
IC50 [4]: 6.06 µM
Activity [15]: Active
Activity [16]: Active
IC50 [5]: 2.68 µM
Activity [17]: 22.19%
Activity [18]: 17.43%
Activity [19]: 35.34%
Activity [20]: 14.24%
Activity [21]: Active
Activity [22]: 20.55%
Activity [23]: 61.45%
Activity [24]: 0.05%
Activity [25]: 65.81%
Activity [26]: 10.87%
Activity [27]: 77.2%
Activity [28]: 34.14%
Activity [29]: 5.66%

SMILES: CCOC(=O)c1c(-c2cc(O)c3c(c2)C(=O)c2cccc(O)c2C3=O)nn(-c2ccc(OC(F)(F)F)cc2)c1C(=O)OCC
IC50 [1]: 6.23 µM
IC50 [2]: 3.96 µM
IC50 [3]: 9.76 µM
IC50 [4]: 3.35 µM
IC50 [5]: 3.58 µM

Continued, in another order:

IC50 [1]: 1.35 µM
IC50 [2]: 7.56 µM
IC50 [4]: 1.57 µM
IC50 [5]: 1.13 µM
SMILES: CCOC(=O)c1c(-c2cc(O)c3c(c2)C(=O)c2cccc(O)c2C3=O)nn(-c2ccccc2C)c1C(=O)OCC
IC50 [3]: 2.47 µM

IC50 [1]: 1.15 µM
IC50 [2]: 0.99 µM
IC50 [4]: 3.46 µM
IC50 [5]: 6.35 µM
SMILES: CCOC(=O)c1c(-c2cc(O)c3c(c2)C(=O)c2cccc(O)c2C3=O)nn(-c2cccc(C)c2)c1C(=O)OCC
IC50 [3]: 1.12 µM

IC50 [1]: 1 µM
IC50 [2]: 0.9 µM
IC50 [4]: 1.85 µM
IC50 [5]: 1.04 µM
SMILES: CCOC(=O)c1c(-c2cc(O)c3c(c2)C(=O)c2cccc(O)c2C3=O)nn(-c2ccc(C)c(C)c2)c1C(=O)OCC
IC50 [3]: 1.03 µM
